This note sets out measurements from paper PMC11561146 (Communications Biology, 2024).

“Also recorded” adds a separate entry of the source.

Assay [1] deals with T1, TrK13-WT (Plasmodium falciparum, UniProt Q8IDQ2).
T1 sequence (Q8IDQ2 189-726): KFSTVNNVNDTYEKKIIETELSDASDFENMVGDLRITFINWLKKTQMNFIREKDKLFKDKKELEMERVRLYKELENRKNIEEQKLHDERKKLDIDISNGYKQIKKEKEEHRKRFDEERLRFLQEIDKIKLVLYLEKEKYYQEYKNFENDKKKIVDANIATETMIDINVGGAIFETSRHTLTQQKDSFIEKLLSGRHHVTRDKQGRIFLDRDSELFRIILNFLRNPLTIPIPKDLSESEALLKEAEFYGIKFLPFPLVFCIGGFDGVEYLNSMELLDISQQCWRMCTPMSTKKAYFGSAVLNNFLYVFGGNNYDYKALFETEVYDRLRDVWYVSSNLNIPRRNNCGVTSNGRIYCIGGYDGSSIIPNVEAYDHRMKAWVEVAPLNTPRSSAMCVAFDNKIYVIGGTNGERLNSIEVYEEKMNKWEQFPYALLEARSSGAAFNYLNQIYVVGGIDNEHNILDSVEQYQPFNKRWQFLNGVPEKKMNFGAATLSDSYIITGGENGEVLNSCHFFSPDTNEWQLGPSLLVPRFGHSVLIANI
In words: UV-visible spectrophotometry of heme binding.

A further assay has as its system heme-bound TrK13-WT. In words: Detection of AAS by UV-visible spectrophotometry. It counts as biochemical, Plasmodium falciparum. The conditions noted are these: for increase in the intensity of the 380 nm peak vs heme-bound protein without ART: 200 µM ART or DOA, 30 min, after G-25 desalting.
The test system of another assay is heme-TrK13-R539T complex. In words: Detection of AAS by UV-visible spectrophotometry. The conditions noted are these: 200 µM ART, 30 min. Format: biochemical, Plasmodium falciparum. In outline:
(§1)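 Purified recombinant protein (10 µM) is incubated for 1 h at room temperature with or without equimolar dithionite-reduced heme (or Zn-PPIX). It is then desalted on a G-25 spin column to remove unbound heme. The >5 kDa eluate is incubated with 200 µM ART or DOA for 30 min. Spectra are scanned at 250–700 nm for the Soret peak, with no-heme and no-ART controls.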

A short description of assay [2]: Detection of ART activated species. Format: biochemical. The conditions noted are these: heme: ART or derivative 1:1.20, 30 min, reducing conditions. An outline of the steps: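 Heme under reducing conditions was reacted with test compound for 30 min, with no protein. Mixtures were run on a C4 column at 1 mL/min using a 0.05% TFA water/acetonitrile gradient (A/B 63/37 to 52/48 over 15 min, then 15 min hold), with Soret detection at 410 nm. Free heme and AAS peaks were integrated, and AAS was given as a percentage of heme by AUC; mean ± SD, three independent experiments.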

The target in another assay is heme-BSA complex (Bos taurus, UniProt P02769). The assay can be described thus: Detection of AAS by UV-visible spectrophotometry. Format: biochemical. Particulars: ART, 30 min. In outline:
as §1

Assay [3] relates to heme bound to TrK13-R539T. In words: Detection of AAS by HPLC, protein-bound heme after G-25 desalting. Format: biochemical, Plasmodium falciparum. Particulars: heme-TrK13 mixture desalted (G-25) before ART addition. An outline of the steps: (§2)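 Recombinant TrK13 protein (10 µM) was incubated with 60 µM reduced heme for 30 min at 37°C. Unbound heme was removed on a G-25 desalting column, then 72 µM test compound was added for another 30 min. Products were separated on a C4 column at 1 mL/min with 0.05% TFA water/acetonitrile (A/B 63/37 to 52/48 over 15 min, then 15 min hold). Detection was at 410 nm. AAS was expressed as a percentage of heme peak area (AUC); mean ± SD, three independent experiments.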

For a further assay, the system named is heme-PfHRP2 complex. In words: Detection of AAS by UV-visible spectrophotometry. Particulars: ART, 30 min. It counts as biochemical, Plasmodium falciparum.
Another assay deals with heme-TrK13-C580Y complex. The assay can be described thus: Detection of AAS by UV-visible spectrophotometry. Format: biochemical, Plasmodium falciparum. Particulars: 200 µM ART, 30 min. An outline of the steps:
as §1

Another assay concerns heme bound to TrK13-WT. In words: Detection of AAS by HPLC, protein-bound heme after G-25 desalting. It counts as biochemical, Plasmodium falciparum. The conditions noted are these: heme-TrK13 mixture desalted (G-25) before ART addition. In outline:
as §2

Another assay concerns heme-bound TrK13-A578S. In words: Detection of AAS by UV-visible spectrophotometry. Particulars: 200 µM ART, 30 min. It counts as biochemical, Plasmodium falciparum. An outline of the steps:
as §1

The subject of assay [4] is recombinant TrK13-WT protein. In words: UV-visible spectrophotometry of TrK13-WT with metal salts. Format: binding, Plasmodium falciparum. Particulars: TrK13-WT 5 μM, metal salt 500 μM (100-times molar excess).
Assay [5] concerns TrK13-QNG (E688Q-E691N-H697G). In words: Ferene S colorimetric assay of iron binding. Details: species or system Plasmodium falciparum. Particulars: Ferene S assay with FAS.
The test system of assay [6] is recombinant TrK13-WT protein. In words: Ferene S colorimetric assay of iron binding. More on the design: species or system Plasmodium falciparum. The conditions noted are these: TrK13-WT 5 μM, 30-times molar excess (150 μM) FAS, G-25 desalted.
In assay [7] the target is T1, TrK13-WT. It counts as binding. Particulars: TrK13-WT 10 µM, 10-fold molar excess of competitor. An outline of the steps: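 TrK13-WT (10 µM) was preincubated for 1 h at RT with 100 µM reduced heme or a heme analog. Hemin-agarose beads (50% v/v suspension) were then added for 1 h at RT, rotating, in MOPS pH 7.4. Beads were washed five times with MOPS. Bound protein was eluted in Laemmli buffer and resolved by SDS-PAGE with Coomassie staining. Band pixel intensity was expressed relative to the no-competitor band, set as 100%.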

For the next assay, the target named is T2, TrK13-C580Y (Plasmodium falciparum, UniProt Q8IDQ2, C580Y).
T2 sequence (Q8IDQ2 189-726 C580Y): T1 sequence (Q8IDQ2 189-726)
In words: Tryptophan fluorescence quenching by heme. It counts as binding.

In the next assay the target is T3, TrK13-R539T (Plasmodium falciparum, UniProt Q8IDQ2, R539T).
T3 sequence (Q8IDQ2 189-726 R539T): T1 sequence (Q8IDQ2 189-726)
The assay can be described thus: Tryptophan fluorescence quenching by heme. It counts as binding.

A further assay deals with T4, TrK13-A578S (Plasmodium falciparum, UniProt Q8IDQ2, A578S).
T4 sequence (Q8IDQ2 189-726 A578S): T1 sequence (Q8IDQ2 189-726)
In words: Tryptophan fluorescence quenching by heme. Format: binding.

The target of assay [8] is T1, TrK13-WT. The assay can be described thus: Tryptophan fluorescence quenching by heme. It counts as binding.
Where [9] appears, read: protein 10 µM, heme 0–5 µM, excitation 295 nm.
[10] abbreviates: tryptophan fluorescence quenching.

Chain of heme-BSA complex (P02769 25-607, one chain of several): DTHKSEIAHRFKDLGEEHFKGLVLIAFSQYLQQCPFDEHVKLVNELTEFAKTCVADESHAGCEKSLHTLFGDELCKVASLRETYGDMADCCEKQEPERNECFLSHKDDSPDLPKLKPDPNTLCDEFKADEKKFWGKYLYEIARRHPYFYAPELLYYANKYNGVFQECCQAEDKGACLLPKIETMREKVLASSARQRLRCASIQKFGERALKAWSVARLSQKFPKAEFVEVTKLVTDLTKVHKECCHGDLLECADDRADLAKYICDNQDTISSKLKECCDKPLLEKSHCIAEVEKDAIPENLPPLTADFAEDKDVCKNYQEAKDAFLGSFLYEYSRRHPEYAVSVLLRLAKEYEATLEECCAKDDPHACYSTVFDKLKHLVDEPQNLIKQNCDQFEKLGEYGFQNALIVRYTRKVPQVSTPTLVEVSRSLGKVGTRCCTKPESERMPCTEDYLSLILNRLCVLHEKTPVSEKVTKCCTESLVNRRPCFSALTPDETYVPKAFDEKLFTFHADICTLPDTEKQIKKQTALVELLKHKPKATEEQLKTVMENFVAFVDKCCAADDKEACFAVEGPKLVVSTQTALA

With `C[C@@H]1CC[C@H]2[C@@H](C)C(=O)O[C@@H]3O[C@@]4(C)CC[C@@H]1[C@]32OO4` [ART, artemisinin], the “changes in the spectral profile of TrK13-WT at 250–700 nm (direct interaction)” value at TrK13-WT [1] (TrK13-WT 10 µM with excess (200 µM) ART, no heme) is given as “no visible changes”. Also, the “increase in the intensity of the 380 nm peak vs heme-bound protein without ART” value in the assay with heme-bound TrK13-WT was ~ 42%. The “increment in the 380 nm absorbance peak after addition of ART” value with heme-bound TrK13-WT (Fe^3+ hemin not pre-reduced to Fe^2+ heme) was “No increment”. For the same compound, the “increase in peak intensity at 380 nm” value with heme-TrK13-R539T complex is “barely detectable increase”; with heme-TrK13-C580Y complex, “barely detectable increase”; with heme-bound TrK13-A578S, ~ 176%. Further, in assay [2], the “AAS peaks in the HPLC chromatogram at 410 nm” value is given as “additional peaks”. Moreover, the “AAS formation (peak absorbance at 380 nm)” value at heme-BSA complex and in the assay with heme-PfHRP2 complex was “no AAS formation” throughout. Besides, the “Percentage of AAS versus heme (area under the curve)” value in [3] was ~ 30%; with heme bound to TrK13-WT it was ~ 50%.
As to `C[C@H]1[C@@H](O)O[C@@H]2O[C@@]3(C)CC[C@H]4[C@H](C)CC[C@@H]1[C@@]24OO3` [DHA, dihydroartemisinin], the “AAS peaks in the HPLC chromatogram at 410 nm” value in assay [2] is “additional peaks”.
For `C[C@@H]1CC[C@H]2[C@@H](C)C(=O)O[C@@H]3O[C@@]4(C)CC[C@@H]1[C@]32O4` [DOA, deoxyartemisinin], in the assay with heme-bound TrK13-WT, the “increase in the intensity of the 380 nm peak vs heme-bound protein without ART” value is “no increase; also recorded: no hyperchromic shift”.
Consider `O=S(=O)([O-])[O-].O=S(=O)([O-])[O-].[Fe+2].[NH4+].[NH4+]` [FAS, ferrous ammonium sulfate], for which the “increase in the absorbance of TrK13-WT at 280 nm relative to TrK13-WT alone (no salts)” value in assay [4] amounted to 5.82 times. In addition, the “reduction in absorbance at 595 nm in TrK13-QNG compared to TrK13-WT” value in assay [5] was ~ 33%. Besides, the “increase in the absorbance at 595 nm in the eluate vs FAS alone or TrK13-WT alone controls” value in [6] is on record as “Approximately 10 fold”.
Regarding `O=S(=O)([O-])[O-].O=S(=O)([O-])[O-].[Fe+3].[NH4+]` [FES, ferric ammonium sulfate], the “increase in the absorbance of TrK13-WT at 280 nm relative to TrK13-WT alone (no salts)” value in [4] was 12.84 times.
As for `C=CC1=C(C)c2cc3[nH]c(cc4nc(cc5[nH]c(cc1n2)c(C)c5CCC(=O)O)C(CCC(=O)O)=C4C)c(C)c3C=C` [PPIX, protoporphyrin IX], on TrK13-WT [7], the “inhibition of TrK13-WT binding to hemin-agarose beads” value is listed as ~ 50%.
In the case of `C=CC1=C(C)c2cc3[n-]c(cc4[n-]c(cc5nc(cc1n2)C(C)=C5C=C)c(C)c4CCC(=O)O)c(CCC(=O)O)c3C.[Zn+2]` [Zn-PPIX], on TrK13-WT [7], the “inhibition of TrK13-WT binding to hemin-agarose beads” value is given as ~ 65%. Moreover, the “increase in absorbance at 380 nm on ART addition, Zn-PPIX instead of heme” value with heme-bound TrK13-WT (TrK13-WT with Zn-PPIX, then ART) was “no increase”.
Take `C=CC1=C(C)c2cc3[nH]c(cc4nc(cc5[nH]c(cc1n2)c(C)c5C=C)C(C)=C4CCC(=O)O)c(CCC(=O)O)c3C.[Fe+3]` [heme, ferrous protoporphyrin IX]: the “Stern-Volmer quenching constant (KSV)” value at TrK13-C580Y (setting [9]) was found to be 1.75 µM⁻¹; at TrK13-R539T (setting [9]), 1.17 µM⁻¹; at TrK13-A578S (setting [9]) it was 0.66 µM⁻¹; at TrK13-WT [8] (setting [9]), 0.59 µM⁻¹. Also, the “Association constant (Ka)” value on TrK13-C580Y (setting [10]) turned out to be 1.47E + 07 M^-1; at TrK13-R539T (setting [10]) it was 7.86E + 07 M^-1; at TrK13-A578S (setting [10]), 2.88E + 11 M^-1; on TrK13-WT [8] (setting [10]), 1.35E + 11 M^-1. For the same compound, the Kd on TrK13-WT [1] (read-out: Kd (double reciprocal plot of 1/ΔA versus 1/[heme]), TrK13-WT 10 µM titrated with heme 0-26 µM, G25 desalted) came out at 36.22 ± 0.1 nM.
